Values after ≈ are worked out from the molar mass of the structure shown.
Legend:
[1] = test system: HL-60; experiment: Cytotoxicity against human HL60 cells assessed as reduction in cell viability after 48 hrs by ATPlite-based luminescent assay; settings: HL-60, 48 h
Summary of the method: (§1)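 Cells were grown […] with 10% FBS, glutamax, NEAA and pen/strep at 37 °C, 5% CO2. Media were DMEM for RPE-1, HepG2 and BJ (BJ plus 10 ng/ml bFGF), F-12K for PC3, and IMDM for K562/HL-60. Cells were seeded at 500 per well and dosed from DMSO at 12 concentrations, 40 µM to 1 nM, in triplicate. After 48 h, intracellular ATP was read by luminescence. ED50 was obtained by variable-slope nonlinear regression.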

[2] = test system: Enterococcus sp.; experiment: Antibacterial activity against Enterococcus sp. HK14365/08 clinical isolate after 24 hrs by microdilution assay; type: functional; settings: HK14365/08, 24 h
[3] = test system: Escherichia coli; experiment: Antibacterial activity against Escherichia coli ATCC 8739 after 24 hrs by microdilution assay; type: functional; settings: ATCC 8739, 24 h
Summary of the method: (§2)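 Broth microdilution in Mueller-Hinton medium buffered to pH 7.4 (±0.2), with DMSO as diluent at no more than 2% final. Compounds were tested as 2-fold serial dilutions from 2000 to 0.488 µmol/l. The inoculum was 0.5 McFarland (1.5×10^8 cfu/ml). Plates were held at 37 °C and read visually at 24 and 48 h. MIC was taken as 95% growth inhibition versus control, determined twice in duplicate.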

[4] = test system: Enterococcus sp.; experiment: Antibacterial activity against Enterococcus sp. HK14365/08 clinical isolate after 48 hrs by microdilution assay; type: functional; settings: HK14365/08, 48 h
[5] = test system: Staphylococcus aureus; experiment: Antibacterial activity against Staphylococcus aureus ATCC 6538 after 24 hrs by microdilution assay; type: functional; settings: ATCC 6538, 24 h
[6] = test system: Escherichia coli; experiment: Antibacterial activity against Escherichia coli ATCC 8739 after 48 hrs by microdilution assay; type: functional; settings: ATCC 8739, 48 h; summary of the method: as §2
[7] = test system: Klebsiella pneumoniae; experiment: Antibacterial activity against Klebsiella pneumoniae HK11750/08 clinical isolate after 48 hrs by microdilution assay; type: functional; settings: HK11750/08, 48 h
[8] = test system: PC-3; experiment: Induction of apoptosis in human PC3 cells assessed as caspase 3/7 activity after 24 hrs by caspase-glo luminescent assay; type: cell-based; settings: PC-3, 24 h
Summary of the method: (§3)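 Cells were seeded at 500 per well in their growth media and exposed to 12 concentrations from 40 µM to 1 nM, delivered from DMSO, in triplicate. After 24 h, caspase-3/7 activity was read by Caspase-Glo luminescence. Data were normalized and ED50 was fitted by variable-slope nonlinear regression.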

[9] = test system: Staphylococcus epidermidis; experiment: Antibacterial activity against Staphylococcus epidermidis HK6966/08 clinical isolate after 48 hrs by microdilution assay; type: functional; settings: HK6966/08, 48 h
[10] = test system: TERT-RPE1; experiment: Induction of apoptosis in human RPE1 cells assessed as caspase 3/7 activity after 24 hrs by caspase-glo luminescent assay; type: cell-based; settings: RPE-1, 24 h; summary of the method: as §3
[11] = test system: Staphylococcus aureus; experiment: Antibacterial activity against methicillin-resistant Staphylococcus aureus HK5996/08 clinical isolate after 24 hrs by microdilution assay; type: functional; settings: HK5996/08, 24 h
[12] = test system: Klebsiella pneumoniae; experiment: Antibacterial activity against Klebsiella pneumoniae HK11750/08 clinical isolate after 24 hrs by microdilution assay; type: functional; settings: HK11750/08, 24 h
[13] = test system: Staphylococcus aureus; experiment: Antibacterial activity against Staphylococcus aureus ATCC 6538 after 48 hrs by microdilution assay; type: functional; settings: ATCC 6538, 48 h
[14] = test system: K562; experiment: Cytotoxicity against human K562 cells assessed as reduction in cell viability after 48 hrs by ATPlite-based luminescent assay; settings: K562, 48 h; summary of the method: as §1
[15] = test system: MCF7; experiment: Cytotoxicity against human MCF7 cells assessed as reduction in cell viability after 48 hrs by ATPlite-based luminescent assay; settings: MCF7, 48 h
[16] = test system: K562; experiment: Induction of apoptosis in human K562 cells assessed as caspase 3/7 activity after 24 hrs by caspase-glo luminescent assay; type: cell-based; settings: K562, 24 h; summary of the method: as §3
[17] = test system: HepG2; experiment: Cytotoxicity against human HepG2 cells assessed as reduction in cell viability after 48 hrs by ATPlite-based luminescent assay; settings: HepG2, 48 h; summary of the method: as §1
[18] = test system: Klebsiella pneumoniae; experiment: Antibacterial activity against Klebsiella pneumoniae HK14368/08 clinical isolate after 48 hrs by microdilution assay; type: functional; settings: HK14368/08, 48 h
[19] = test system: Pseudomonas aeruginosa; experiment: Antibacterial activity against Pseudomonas aeruginosa ATCC 9027 after 48 hrs by microdilution assay; type: functional; settings: ATCC 9027, 48 h; summary of the method: as §2
[20] = test system: Pseudomonas aeruginosa; experiment: Antibacterial activity against Pseudomonas aeruginosa ATCC 9027 after 24 hrs by microdilution assay; type: functional; settings: ATCC 9027, 24 h; summary of the method: as §2
[21] = test system: Klebsiella pneumoniae; experiment: Antibacterial activity against Klebsiella pneumoniae HK14368/08 clinical isolate after 24 hrs by microdilution assay; type: functional; settings: HK14368/08, 24 h
[22] = test system: HL-60; experiment: Induction of apoptosis in human HL60 cells assessed as caspase 3/7 activity after 24 hrs by caspase-glo luminescent assay; type: cell-based; settings: HL-60, 24 h; summary of the method: as §3
[23] = test system: HepG2; experiment: Induction of apoptosis in human HepG2 cells assessed as caspase 3/7 activity after 24 hrs by caspase-glo luminescent assay; type: cell-based; settings: HepG2, 24 h; summary of the method: as §3
[24] = test system: TERT-RPE1; experiment: Cytotoxicity against human RPE1 cells assessed as reduction in cell viability after 48 hrs by ATPlite-based luminescent assay; settings: RPE-1, 48 h; summary of the method: as §1
[25] = test system: Staphylococcus epidermidis; experiment: Antibacterial activity against Staphylococcus epidermidis HK6966/08 clinical isolate after 24 hrs by microdilution assay; type: functional; settings: HK6966/08, 24 h
[26] = test system: PC-3; experiment: Cytotoxicity against human PC3 cells assessed as reduction in cell viability after 48 hrs by ATPlite-based luminescent assay; settings: PC-3, 48 h; summary of the method: as §1
[27] = test system: Staphylococcus aureus; experiment: Antibacterial activity against methicillin-resistant Staphylococcus aureus HK5996/08 clinical isolate after 48 hrs by microdilution assay; type: functional; settings: HK5996/08, 48 h
[28] = test system: BJ; experiment: Cytotoxicity against human BJ cells assessed as reduction in cell viability after 48 hrs by ATPlite-based luminescent assay; summary of the method: as §1

SMILES	IC50 [1]	MIC95 [2]	MIC95 [3]	MIC95 [4]	MIC95 [5]	MIC95 [6]	MIC95 [7]	IC50 [8]	MIC95 [9]	IC50 [10]	MIC95 [11]	MIC95 [12]	MIC95 [13]	IC50 [14]	IC50 [15]	IC50 [16]	IC50 [17]	MIC95 [18]	MIC95 [19]	MIC95 [20]	also measured
O=C1OCC(c2ccccc2)=C1c1cccc(C(F)(F)F)c1	> 40 µM	> 500 µM	> 500 µM	> 500 µM	15.6 µM (≈ 4.75 µg/mL)	> 500 µM	> 500 µM	> 40 µM	31.2 µM (≈ 9.51 µg/mL)	> 40 µM	62.5 µM (≈ 19 µg/mL)	> 500 µM	15.6 µM (≈ 4.75 µg/mL)	> 40 µM	> 40 µM	> 40 µM	> 40 µM	> 500 µM	> 500 µM	> 500 µM	MIC95 [21]: > 500 µM; IC50 [22]: > 40 µM; IC50 [23]: > 40 µM; IC50 [24]: > 40 µM; MIC95 [25]: 31.2 µM (≈ 9.51 µg/mL); IC50 [26]: > 40 µM; MIC95 [27]: 62.5 µM (≈ 19 µg/mL); IC50 [28]: > 40 µM
Cc1ccc(C2=C(c3ccc(F)cc3)C(=O)OC2)cc1	9.34 µM	> 500 µM	> 500 µM	> 500 µM	125 µM (≈ 33.5 µg/mL)	> 500 µM	> 500 µM	> 40 µM	125 µM (≈ 33.5 µg/mL)	> 40 µM	> 500 µM	> 500 µM	125 µM (≈ 33.5 µg/mL)	4 µM	> 40 µM	3.23 µM	> 40 µM	> 500 µM	> 500 µM	> 500 µM	MIC95 [21]: > 500 µM; IC50 [22]: 7.53 µM; IC50 [23]: > 40 µM; IC50 [24]: > 40 µM; MIC95 [25]: 125 µM (≈ 33.5 µg/mL); IC50 [26]: > 40 µM; MIC95 [27]: > 500 µM; IC50 [28]: > 40 µM
Cc1ccc(C2=C(c3cccc(C(F)(F)F)c3)C(=O)OC2)cc1	0.66 µM	> 500 µM	> 500 µM	> 500 µM	31.2 µM (≈ 9.95 µg/mL)	> 500 µM	> 500 µM	> 40 µM	15.6 µM (≈ 4.97 µg/mL)	> 40 µM	31.2 µM (≈ 9.95 µg/mL)	> 500 µM	31.2 µM (≈ 9.95 µg/mL)	0.29 µM	19.1 µM	0.31 µM	> 40 µM	> 500 µM	> 500 µM	> 500 µM	MIC95 [21]: > 500 µM; IC50 [22]: 2.66 µM; IC50 [23]: > 40 µM; IC50 [24]: 1.33 µM; MIC95 [25]: 15.6 µM (≈ 4.97 µg/mL); IC50 [26]: > 40 µM; MIC95 [27]: 31.2 µM (≈ 9.95 µg/mL); IC50 [28]: > 40 µM
COc1ccc(C2=C(c3ccc(Br)cc3)C(=O)OC2)cc1	0.83 µM	> 1000 µM	> 1000 µM	> 1000 µM	> 1000 µM	> 1000 µM	> 1000 µM	> 40 µM	> 1000 µM	56.4 µM	> 1000 µM	> 1000 µM	> 1000 µM	0.53 µM	14.3 µM	> 40 µM	> 40 µM	> 1000 µM	> 1000 µM	> 1000 µM	MIC95 [21]: > 1000 µM; IC50 [22]: 2.18 µM; IC50 [23]: > 40 µM; IC50 [24]: 3.35 µM; MIC95 [25]: 1000 µM (≈ 345 µg/mL); IC50 [26]: > 40 µM; MIC95 [27]: > 1000 µM; IC50 [28]: > 40 µM
O=C1OCC(c2ccc3c(c2)OCO3)=C1c1ccc2c(c1)OCO2	17.4 µM	> 125 µM	> 125 µM	> 125 µM	> 125 µM	> 125 µM	> 125 µM	> 40 µM	> 125 µM	> 40 µM	> 125 µM	> 125 µM	> 125 µM	16 µM	> 40 µM	> 40 µM	> 40 µM	> 125 µM	> 125 µM	> 125 µM	MIC95 [21]: > 125 µM; IC50 [22]: > 40 µM; IC50 [23]: > 40 µM; IC50 [24]: 35.5 µM; MIC95 [25]: > 125 µM; IC50 [26]: > 40 µM; MIC95 [27]: > 125 µM; IC50 [28]: > 40 µM
COc1ccc(C2=C(c3ccc(OC)c(OC)c3)C(CO)OC2=O)cc1 (stereo not drawn)	> 40 µM	> 125 µM	> 125 µM	> 125 µM	125 µM (≈ 44.5 µg/mL)	> 125 µM	> 125 µM	> 40 µM	62.5 µM (≈ 22.3 µg/mL)	> 40 µM	125 µM (≈ 44.5 µg/mL)	> 125 µM	125 µM (≈ 44.5 µg/mL)	> 40 µM	> 40 µM	> 40 µM	> 40 µM	> 125 µM	> 125 µM	> 125 µM	MIC95 [21]: > 125 µM; IC50 [22]: > 40 µM; IC50 [23]: > 40 µM; IC50 [24]: > 40 µM; MIC95 [25]: 62.5 µM (≈ 22.3 µg/mL); IC50 [26]: > 40 µM; MIC95 [27]: 125 µM (≈ 44.5 µg/mL); IC50 [28]: > 40 µM

From ChEMBL document CHEMBL4251593, “Nontoxic combretafuranone analogues with high in vitro antibacterial activity” (Eur J Med Chem, 2018)
